Experimental findings from ChEMBL document CHEMBL2412975 (Bioorg Med Chem, 2013) are described below.

The nature of series [1]: Apparent clearance in human liver microsomes. The note with it: read-out: CLH(app). In kind it is ADME, Microsome. In general terms: Liver microsomes are vesicles of endoplasmic reticulum, rich in cytochrome P450 enzymes.
Series [2] is described as follows: Cmax in rat at 5 mg/kg, po. In kind it is ADME, organism-based. The arrangement: dose 5 mg/kg, route oral. The note with it: in vivo. An outline of the steps: (§1)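 Rat PK. Oral dose 5 mg/kg given in 0.5% methylcellulose. Cmax and AUC are reported as free drug concentrations. Bioavailability is taken relative to a 1 mg/kg intravenous dose.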
Series [3] in a line: Volume of distribution at steady state in rat at 1 mg/kg, iv. The note with it: in vivo, read-out: Vdss. In kind it is ADME, organism-based. The arrangement: dose 1 mg/kg, route intravenous. An outline of the steps: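 Rat, single intravenous dose of 1 mg/kg. Steady-state volume of distribution comes from the plasma profile.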
Series [4] deals with Rattus norvegicus. Kind of series: AUC in rat at 5 mg/kg, po. In kind it is ADME, organism-based, Plasma. Also noted: dose 5 mg/kg, route oral. The conditions noted are these: in vivo. The method in brief: as §1
Series [5] can be described thus: Half life in rat. In kind it is ADME, organism-based. The conditions noted are these: in vivo. An outline of the steps:
as §1

The nature of series [6]: Metabolic stability in human liver microsomes assessed as compound remaining after 1 hr. Type of series: ADME, Microsome. The note with it: read-out: Stability. An outline of the steps:
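Human liver microsomes incubated with compound for 1 h. Read-out is percent of parent remaining.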

Series [7] concerns Rattus norvegicus. Briefly: Oral bioavailability in rat at 5 mg/kg. In kind it is ADME, organism-based. The conditions noted are these: in vivo. The method in brief: as §1
Series [8] in a line: Lipophilicity, log D of the compound. In kind it is physicochemical. The note with it: octanol/water.

For orientation: Cmax means the maximum level reached in the sampled fluid or tissue. One may read the AUC as the area under the concentration-time curve, a measure of exposure. Low values mean low exposure, high ones high exposure. Broadly, the half-life is the time in which the quantity being followed falls by half. As a reminder, the logD is lipophilicity at a set pH, counting ionised and neutral species. Low values mean lower lipophilicity, high ones higher lipophilicity.

The structures appear in SMILES notation.

For the compound `CC(C)(N)C[C@H]1CC[C@H](c2ccc(N3CCOc4ncnc(N)c4C3=O)cc2)CC1`, the CLint scaled in series [1] is 12 mL/min/kg.

Take `Nc1ncnc2c1C(=O)N(c1ccc([C@H]3CC[C@H](Cc4nnn[nH]4)CC3)cc1)CCO2`: the CLint scaled in series [1] is less than 8 mL/min/kg.

Take `Cc1nnc(C[C@H]2CC[C@H](c3ccc(N4CCOc5ncnc(N)c5C4=O)cc3)CC2)o1`: the CLint scaled in series [1] is less than 8 mL/min/kg.

For `CCNC(=O)C[C@H]1CC[C@H](c2ccc(N3CCOc4ncnc(N)c4C3=O)cc2)CC1`, the CLint scaled in series [1] is less than 8 mL/min/kg.

For `Nc1ncnc2c1C(=O)N(c1ccc(C3CCN(C(=O)[C@H]4CC[C@@H](O)CC4)CC3)cc1)CCO2`, in series [1], the CLint scaled was less than 8 mL/min/kg.

On to `Nc1ncnc2c1CN(c1ccc([C@H]3CC[C@H](CCO)CC3)cc1)CCO2`, for which the CLint scaled in series [1] is 11 mL/min/kg.

`Nc1ncnc2c1C(=O)N(c1ccc(C3CCN(C(=O)c4ccno4)CC3)cc1)CCO2`: the CLint scaled in series [1] came out at 13 mL/min/kg.

As to `CC(C)[C@H](CO)NC(=O)C[C@H]1CC[C@H](c2ccc(N3CCOc4ncnc(N)c4C3=O)cc2)CC1`, the CLint scaled in series [1] is less than 8 mL/min/kg.

Regarding `Nc1ncnc2c1C(=O)N(c1ccc([C@H]3CC[C@H](CC(=O)O)CC3)cc1)CCO2` [PF-04620110], in series [2], the Cmax amounted to 225 ng/mL. Moreover, in series [3], the Vd is 1.8 L/kg. In addition, the AUC in the series with Rattus norvegicus [4] stood at 565 ng·h/mL. For the same compound, the half-life in series [5] is 7.3 h. Besides, the CLint scaled in series [1] was less than 8 mL/min/kg. Besides, the remaining at 1 h in series [6] was determined as 93%.

Consider `Nc1ncnc2c1C(=O)N(c1ccc([C@H]3CC[C@H](CC(=O)N4CCOCC4)CC3)cc1)CCO2`, for which the F in the series with Rattus norvegicus [7] is listed as 77%. The same compound registered a Cmax in series [2] of 425 ng/mL. In series [3], the Vd was 1.2 L/kg. In the series on Rattus norvegicus [4], this compound had an AUC of 838 ng·h/mL. The same compound showed a half-life in series [5] of 2 h. Besides, in series [1], the CLint scaled was less than 8 mL/min/kg.

Take `Nc1ncnc2c1C(=O)N(c1ccc(C3CCN(C(=O)c4ccccc4)CC3)cc1)CCO2`: the CLint scaled in series [1] was less than 8 mL/min/kg.

For the compound `Cc1noc(CC[C@H]2CC[C@H](c3ccc(N4CCOc5ncnc(N)c5C4=O)cc3)CC2)n1`, the CLint scaled in series [1] turned out to be 82 mL/min/kg.

On to `Nc1ncnc2c1C(=O)N(c1ccc([C@H]3CC[C@H](CC(=O)NC4CCCC4)CC3)cc1)CCO2`, for which the CLint scaled in series [1] is 39 mL/min/kg.

Take `Cc1nnc(C[C@H]2CC[C@H](c3ccc(N4CCOc5ncnc(N)c5C4=O)cc3)CC2)n1C`: the CLint scaled in series [1] was less than 8 mL/min/kg.

Consider `Cc1nnc(C[C@H]2CC[C@H](c3ccc(N4CCOc5ncnc(N)c5C4=O)cc3)CC2)[nH]1`, for which the CLint scaled in series [1] is less than 8 mL/min/kg.

For the compound `CN1CCN(C(=O)C[C@H]2CC[C@H](c3ccc(N4CCOc5ncnc(N)c5C4=O)cc3)CC2)CC1=O`, in series [1], the CLint scaled worked out at 9 mL/min/kg.

Regarding `N#CC[C@H]1CC[C@H](c2ccc(N3CCOc4ncnc(N)c4C3=O)cc2)CC1`, in the series with Rattus norvegicus [7], the F was 85%. Also, the Cmax in series [2] is 174 ng/mL. Besides, the Vd in series [3] came out at 2 L/kg. Moreover, the exposure (AUC) with Rattus norvegicus [4] worked out at 801 ng·h/mL. This compound also had a half-life in series [5] of 3.1 h. In addition, the CLint scaled in series [1] is less than 8 mL/min/kg.

Turning to `Cc1nc(N)c2c(n1)OCCN(c1ccc([C@H]3CC[C@H](CC(=O)O)CC3)cc1)C2=O`, the CLint scaled in series [1] is less than 8 mL/min/kg.

On to `CC(=O)N1CCC(c2ccc(N3CCOc4ncnc(N)c4C3=O)cc2)CC1`, for which the CLint scaled in series [1] is less than 8 mL/min/kg.

For the compound `Nc1ncnc2c1C(=O)N(c1ccc(C3CCN(C(=O)C4CCCCC4)CC3)cc1)CCO2`, the CLint scaled in series [1] came to 41 mL/min/kg.

As for `Nc1ncnc2c1C(=O)N(c1ccc([C@H]3CC[C@H](CC(=O)N4CCCC4)CC3)cc1)CCO2`, in series [1], the CLint scaled was determined as 15 mL/min/kg.

For the compound `Nc1ncnc2c1C(=O)N(c1ccc(C3CCN(C(=O)C4CCOCC4)CC3)cc1)CCO2`, in series [1], the CLint scaled is less than 8 mL/min/kg.

Compound `CC(C)(O)C[C@H]1CC[C@H](c2ccc(N3CCOc4ncnc(N)c4C3=O)cc2)CC1` yielded a F in the series with Rattus norvegicus [7] of 100%. The same compound came in with a Cmax in series [2] of 171 ng/mL. In series [3], the Vd came to 1.3 L/kg. In the series with Rattus norvegicus [4], this compound gave an AUC of 1260 ng·h/mL. Further, the half-life in series [5] was 2.6 h. The CLint scaled in series [1] was less than 8 mL/min/kg.

For the compound `Cc1nnc(C[C@H]2CC[C@H](c3ccc(N4CCOc5ncnc(N)c5C4=O)cc3)CC2)s1`, the CLint scaled in series [1] was less than 8 mL/min/kg.

For `COC1CCN(C(=O)C[C@H]2CC[C@H](c3ccc(N4CCOc5ncnc(N)c5C4=O)cc3)CC2)CC1`, in series [1], the CLint scaled came out at 107 mL/min/kg.

Regarding `Nc1ccnc2c1C(=O)N(c1ccc([C@H]3CC[C@H](CC(=O)O)CC3)cc1)CCO2`, the CLint scaled in series [1] came out at 8.4 mL/min/kg.

`Nc1ncnc2c1C(=O)N(c1ccc([C@H]3CC[C@H](CC(=O)N4CC[C@@H](O)C4)CC3)cc1)CCO2`: the CLint scaled in series [1] is less than 8 mL/min/kg.

In turn, `Cc1noc(C[C@H]2CC[C@H](c3ccc(N4CCOc5ncnc(N)c5C4=O)cc3)CC2)n1` displayed a F in the series with Rattus norvegicus [7] of 53%. The same compound came in with a Cmax in series [2] of 118 ng/mL. In addition, the Vd in series [3] turned out to be 1.2 L/kg. Besides, in the series with Rattus norvegicus [4], the AUC was 727 ng·h/mL. The half-life in series [5] was 2.7 h. In addition, in series [1], the CLint scaled was less than 8 mL/min/kg. In series [8], this compound registered a logD of 2.3.

As for `Nc1ncnc2c1C(=O)N(c1ccc([C@H]3CC[C@H](CCC(=O)O)CC3)cc1)CCO2`, the CLint scaled in series [1] is less than 8 mL/min/kg.

`Nc1ncnc2c1C(=O)N(c1ccc(C3CCN(C(=O)c4ccon4)CC3)cc1)CCO2`: the CLint scaled in series [1] came out at 12 mL/min/kg.

For `CC(C)C(=O)N1CCC(c2ccc(N3CCOc4ncnc(N)c4C3=O)cc2)CC1`, in series [1], the CLint scaled was found to be 11 mL/min/kg.

On to `Nc1ncnc2c1C(=O)N(c1ccc(C3CCN(C(=O)c4cnon4)CC3)cc1)CCO2`, for which, in series [1], the CLint scaled is less than 8 mL/min/kg.

On to `Nc1ncnc2c1C(=O)N(c1ccc([C@H]3CC[C@H](CC(=O)N4CC(O)C4)CC3)cc1)CCO2`, for which the CLint scaled in series [1] is less than 8 mL/min/kg.

As for `CN(CC(=O)O)C(=O)C[C@H]1CC[C@H](c2ccc(N3CCOc4ncnc(N)c4C3=O)cc2)CC1`, in series [1], the CLint scaled is less than 8 mL/min/kg.

Take `NC(=O)C[C@H]1CC[C@H](c2ccc(N3CCOc4ncnc(N)c4C3=O)cc2)CC1`: the F in the series on Rattus norvegicus [7] turned out to be 88%. Further, the highest level in series [2] (Cmax) was 273 ng/mL. Besides, the Vd in series [3] was 1.6 L/kg. In the series on Rattus norvegicus [4], this compound gave an AUC of 810 ng·h/mL. The same compound showed a half-life in series [5] of 4.3 h. Also, the CLint scaled in series [1] is less than 8 mL/min/kg.
